pKi: −log10 of the molar value.
Experiments:
[1] = molecular target: T1, ATP-dependent translocase ABCB1 (Homo sapiens, UniProt P08183); experiment: Inhibition of human MDR1 expressed in mouse NIH-3T3 cells assessed as daunomycin efflux after 30 mins by flow cytometry; type: cell-based, NIH3T3
In short: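 MDR1-G185-transfected NIH-3T3 cells in log phase were seeded 24 h beforehand at 10^5 cells/well. They were incubated 30 min at 37 °C in DMEM + 10% iFBS with 2 µM daunomycin and varied sesquiterpene concentrations, washed in ice-cold PBS, trypsinized, and read for single-cell fluorescence by flow cytometry.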

[2] = molecular target: T2, MDR1 (ABCB1, P-glycoprotein) (Homo sapiens, UniProt P08183); experiment: (§1) Inhibition of human MDR1 expressed in mouse NIH-3T3 cells assessed as daunomycin efflux at 10 uM after 30 mins by flow cytometry; type: cell-based, NIH3T3; conditions: mouse NIH-3T3 cells expressing human MDR1, probe daunomycin
T2 sequence (P08183 whole entry): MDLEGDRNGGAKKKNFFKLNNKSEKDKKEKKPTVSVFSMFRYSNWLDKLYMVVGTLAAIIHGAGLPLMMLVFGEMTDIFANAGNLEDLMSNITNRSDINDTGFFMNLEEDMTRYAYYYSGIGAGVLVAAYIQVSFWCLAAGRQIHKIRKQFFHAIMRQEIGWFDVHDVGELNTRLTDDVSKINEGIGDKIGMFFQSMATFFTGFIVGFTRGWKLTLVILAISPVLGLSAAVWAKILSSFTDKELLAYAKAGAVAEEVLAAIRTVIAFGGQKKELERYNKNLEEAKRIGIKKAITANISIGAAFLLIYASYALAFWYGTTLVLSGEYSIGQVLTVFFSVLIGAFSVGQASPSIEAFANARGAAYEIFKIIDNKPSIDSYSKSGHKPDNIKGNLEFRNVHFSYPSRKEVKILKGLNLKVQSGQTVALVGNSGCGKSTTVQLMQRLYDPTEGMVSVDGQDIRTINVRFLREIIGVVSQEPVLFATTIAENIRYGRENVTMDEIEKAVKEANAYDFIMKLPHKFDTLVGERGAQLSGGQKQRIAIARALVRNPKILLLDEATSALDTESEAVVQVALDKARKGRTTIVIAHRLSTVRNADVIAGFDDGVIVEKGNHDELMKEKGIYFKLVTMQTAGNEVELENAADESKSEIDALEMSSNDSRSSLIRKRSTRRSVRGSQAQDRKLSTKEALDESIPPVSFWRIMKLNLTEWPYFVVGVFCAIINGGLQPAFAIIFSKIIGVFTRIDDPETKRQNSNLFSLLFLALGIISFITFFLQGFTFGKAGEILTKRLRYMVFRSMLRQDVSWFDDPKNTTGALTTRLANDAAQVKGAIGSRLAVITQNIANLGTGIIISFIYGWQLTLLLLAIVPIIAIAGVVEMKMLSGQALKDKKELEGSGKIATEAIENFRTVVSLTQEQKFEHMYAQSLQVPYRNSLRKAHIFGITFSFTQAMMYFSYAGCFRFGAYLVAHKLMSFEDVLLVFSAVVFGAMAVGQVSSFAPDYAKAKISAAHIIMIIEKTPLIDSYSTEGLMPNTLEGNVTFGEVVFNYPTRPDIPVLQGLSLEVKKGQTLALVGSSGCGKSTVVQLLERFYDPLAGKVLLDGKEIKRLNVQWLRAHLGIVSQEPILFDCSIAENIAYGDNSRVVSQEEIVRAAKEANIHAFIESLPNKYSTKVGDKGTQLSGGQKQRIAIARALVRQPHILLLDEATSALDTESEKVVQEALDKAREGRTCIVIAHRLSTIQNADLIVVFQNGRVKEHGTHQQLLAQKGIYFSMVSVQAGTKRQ

[3] = molecular target: T2, MDR1 (ABCB1, P-glycoprotein); experiment: Inhibition of human MDR1 expressed in mouse NIH-3T3 cells assessed as daunomycin efflux at 10 uM after 30 mins by flow cytometry relative to control; type: cell-based, NIH3T3; conditions: mouse NIH-3T3 cells expressing human MDR1, probe daunomycin, read-out: Imax
In short: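 Transfected MDR1-G185 NIH-3T3 cells were seeded 24 h prior at 10^5 cells/well. They were co-incubated 30 min at 37 °C in DMEM + 10% iFBS with 2 µM daunomycin and 10 µM sesquiterpene, then washed in ice-cold PBS, trypsinized and read by flow cytometry. Retention is expressed relative to 5 mM ortho-vanadate (100% Pgp inhibition). Mean ± S.D. of three independent experiments in triplicate.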

[4] = Intrinsic toxicity in wild type mouse NIH/3T3 cells assessed as cell growth at 10 uM relative to control; type: cell-based, NIH3T3; conditions: wild type NIH/3T3 cells, read-out: Activity
In short: (§2)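 Parental NIH-3T3 and MDR1-G185-transfected cells were cultured in DMEM with 10% heat-inactivated FBS, 2 mM L-glutamine and penicillin/streptomycin. Cells were exposed to 10 µM compound. Growth is reported as percent of untreated control. Mean ± S.D. of three independent experiments in triplicate.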

[5] = Intrinsic toxicity in mouse NIH/3T3 cells expressing human MDR1 assessed as cell growth at 10 uM relative to control; type: ADME, cell-based, NIH3T3; conditions: read-out: Activity; in short: as §2
[6] = molecular target: T1, ATP-dependent translocase ABCB1; experiment: as §1; type: cell-based, NIH3T3; conditions: nih3t3, 0.5 h, 10 µM

T1 sequence (P08183 whole entry): as above

| pKi [1] | inhibition at 0.5 h, 10 µM [2] [%] | inhibition at 0.5 h, 10 µM [3] [%] | inhibition (INH) [6] | SMILES | viability at 10 µM [4] [%] | viability at 10 µM [5] [%] |
| --- | --- | --- | --- | --- | --- | --- |
| 6.23 | 70 | > 90 |  | CC(=O)OC[C@]12[C@@H](OC(=O)c3ccoc3)C[C@@H]3[C@@H](OC(=O)c4ccccc4)[C@]1(OC3(C)C)[C@@](C)(O)C[C@H](OC(C)=O)[C@@H]2OC(C)=O | 92.4 | 87.8 |
|  |  |  | Active | CC(=O)OC[C@]12[C@@H](OC(=O)c3ccoc3)C[C@@H]3[C@@H](OC(=O)c4ccccc4)[C@]1(OC3(C)C)[C@@](C)(O)C[C@H](O)[C@@H]2OC(C)=O |  |  |
| 6.42 | 70 | > 90 |  | CC(=O)O[C@H]1[C@@H](OC(=O)c2ccccc2)C[C@](C)(O)[C@]23OC(C)(C)[C@H](C[C@H](OC(=O)c4ccoc4)[C@]12C)[C@H]3OC(=O)c1ccccc1 | 108 | 98 |
|  |  |  | Active | CC(=O)O[C@H]1[C@H](OC(=O)c2ccoc2)[C@@]2(C)[C@@H](OC(=O)c3ccccc3)C[C@@H]3C[C@]2(OC3(C)C)[C@@](C)(O)[C@H]1OC(C)=O |  |  |
| 6.19 | 70 | > 90 |  | CC(=O)O[C@@H]1[C@H](OC(C)=O)[C@@H](C)[C@@]23C[C@@H](C[C@H](OC(=O)c4ccccc4)[C@]2(C)[C@H]1OC(=O)c1ccoc1)C(C)(C)O3 | 91.8 | 92.4 |
|  |  |  | Active | CC(=O)O[C@@H]1C[C@](C)(O)[C@@]23C[C@@H](C[C@H](OC(=O)c4ccccc4)[C@]2(C)[C@H]1OC(=O)c1ccoc1)C(C)(C)O3 |  |  |
|  |  |  | Active | CC(=O)O[C@@H]1C[C@](C)(O)[C@@]23C[C@@H](C[C@H](OC(=O)c4ccoc4)[C@]2(C)[C@H]1OC(=O)c1ccoc1)C(C)(C)O3 |  |  |
| 6.24 | 70 | > 90 |  | CC(=O)O[C@@H]1C[C@](C)(O)[C@@]23C[C@@H](C[C@H](OC(=O)/C=C/c4ccccc4)[C@]2(C)[C@H]1OC(=O)c1ccoc1)C(C)(C)O3 | 86 | 100 |
|  |  |  | Active | CC(=O)O[C@@H]1C[C@@H](C)[C@@]23C[C@@H](C[C@H](OC(=O)c4ccccc4)[C@]2(C)[C@H]1OC(=O)c1ccoc1)C(C)(C)O3 |  |  |
|  |  |  | Active | CC1(C)O[C@]23C[C@H]1C[C@H](OC(=O)c1ccccc1)[C@]2(C)[C@@H](OC(=O)c1ccoc1)CC[C@]3(C)O |  |  |

Second part, the molecule before the results:

| SMILES | pKi [1] | inhibition at 0.5 h, 10 µM [2] [%] | inhibition at 0.5 h, 10 µM [3] [%] | inhibition (INH) [6] | viability at 10 µM [4] [%] | viability at 10 µM [5] [%] |
| --- | --- | --- | --- | --- | --- | --- |
| CC(=O)OC[C@]12[C@@H](OC(=O)c3ccoc3)C[C@@H]3[C@@H](OC(=O)c4ccccc4)[C@]1(OC3(C)C)[C@@](C)(O)C[C@H](OC(=O)c1ccccc1)[C@@H]2OC(C)=O | 6.47 | 70 | > 90 |  | 82.1 | 84.3 |
| CC(=O)OC[C@]12[C@@H](OC(=O)c3ccccc3)C[C@@H]3[C@@H](OC(=O)c4ccccc4)[C@]1(OC3(C)C)[C@@](C)(O)C[C@H](O)[C@@H]2OC(C)=O | 6.33 | 70 | > 90 |  | 84.4 | 105 |
| CC(=O)OC[C@]12[C@@H](OC(=O)c3ccoc3)C[C@@H]3[C@@H](OC(C)=O)[C@]1(OC3(C)C)[C@@](C)(O)C[C@H](OC(C)=O)[C@@H]2OC(C)=O |  |  |  | Active |  |  |
| CC(=O)OC[C@]12[C@@H](OC(=O)c3ccccc3)C[C@@H]3[C@@H](OC(=O)c4ccccc4)[C@]1(OC3(C)C)[C@@](C)(O)C[C@H](OC(C)=O)[C@@H]2OC(C)=O | 6.41 | 70 | > 90 |  | 76.7 | 77.2 |
| CC(=O)OC[C@]12[C@@H](OC(=O)c3ccoc3)C[C@@H]3[C@@H](OC(=O)c4ccoc4)[C@]1(OC3(C)C)[C@@](C)(O)C[C@H](OC(C)=O)[C@@H]2OC(C)=O | 6.29 | 70 | > 90 |  | 92 | 82.9 |
| CC(=O)OC[C@]12[C@@H](OC(=O)c3ccccc3)C[C@@H]3[C@@H](OC(C)=O)[C@]1(OC3(C)C)[C@@](C)(O)C[C@H](OC(C)=O)[C@@H]2OC(C)=O |  |  |  | Active |  |  |
| COc1ccc(CCN(C)CCCC(C#N)(c2ccc(OC)c(OC)c2)C(C)C)cc1OC (centres undefined) |  |  |  |  |  | 79.2 |

Source: ChEMBL document CHEMBL1828513, “Overcoming human P-glycoprotein-dependent multidrug resistance with novel dihydro-β-agarofuran sesquiterpenes” (Eur J Med Chem, 2011)
